Bioassay records: PubChem BioAssay, several laboratories
Most compounds without a hit are left out; they make up all but 3.3% or so of the library.
GAA850 FXN act: increases GAA850 frataxin promoter reporter activity; hit rate 0.56% among 360,000; HEK293 lucGAA850 FXN promoter luciferase reporter, 24 h; percent of 10 µM SAHA response; activation, % at 6 µM; AID 540364;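 active = activation above the average of all compounds screened plus 3 SD, cutoff fixed separately per campaign, cut at about 7.5% in these data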;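 note: 0% = DMSO wells and 100% = 10 µM SAHA wells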
ABCB6 inh 2: inhibitors of human ABC transporter ABCB6 | Q9NP58 | K562-ABCB6 porphyrin accumulation, flow cytometry, 1 h; active compounds read low | fluorescence ratio to DMSO, % at 10 µM | hit rate 0.19% among 360,000;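 active = fluorescence ratio to DMSO below 75%, the collection mean minus 3 SD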;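 note: signal is porphyrin accumulated inside mitochondria; 100% equals median channel fluorescence of DMSO control wells; lower ratio means ABCB6 inhibition with less porphyrin fluorescence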
Target sequence (Q9NP58 whole entry, looked up): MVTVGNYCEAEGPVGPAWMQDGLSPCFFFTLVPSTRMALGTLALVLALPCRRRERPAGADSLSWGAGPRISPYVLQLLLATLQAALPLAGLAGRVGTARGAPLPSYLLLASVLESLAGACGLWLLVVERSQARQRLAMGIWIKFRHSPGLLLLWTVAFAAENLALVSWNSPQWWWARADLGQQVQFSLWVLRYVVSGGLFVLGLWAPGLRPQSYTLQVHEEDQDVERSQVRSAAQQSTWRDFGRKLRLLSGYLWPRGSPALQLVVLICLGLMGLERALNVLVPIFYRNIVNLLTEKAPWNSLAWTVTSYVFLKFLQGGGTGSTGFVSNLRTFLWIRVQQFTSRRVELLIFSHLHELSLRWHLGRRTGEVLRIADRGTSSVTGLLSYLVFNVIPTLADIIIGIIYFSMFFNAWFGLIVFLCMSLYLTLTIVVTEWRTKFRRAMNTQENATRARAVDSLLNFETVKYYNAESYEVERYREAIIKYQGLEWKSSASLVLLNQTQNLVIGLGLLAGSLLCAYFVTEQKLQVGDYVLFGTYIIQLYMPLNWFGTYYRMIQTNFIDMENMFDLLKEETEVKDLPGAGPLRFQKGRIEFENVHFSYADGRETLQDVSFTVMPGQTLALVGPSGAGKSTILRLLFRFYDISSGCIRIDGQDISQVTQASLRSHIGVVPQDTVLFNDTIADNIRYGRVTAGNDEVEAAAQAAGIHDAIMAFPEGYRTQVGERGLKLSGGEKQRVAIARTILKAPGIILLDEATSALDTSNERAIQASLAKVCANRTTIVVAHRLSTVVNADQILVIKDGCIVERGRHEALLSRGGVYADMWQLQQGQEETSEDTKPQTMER
STAT3 activator: STAT3 signaling activation; hit rate 0.91% among 190,000; activation (% of control), % at 5.6 µM; U3A cells, IL-6 STAT3-luciferase reporter, luminescence; 100% = signal with IL-6 EC80 alone;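 active = activation above the screen-wide mean of compound activation plus 3 SD, cut at about 130% in these data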;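 note: 0% = background luminescence of wells with medium and substrate only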
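Material: STAT3-luciferase reporter U3A cells; Probe or stimulus: IL-6 (33 ng/mL); Incubation: compound pre-incubation 1 h before IL-6, then 6 h stimulation at 37 °C; Technique: luminescence from STAT3-driven luciferase reporter; Evaluation: % activation versus median of IL-6-stimulated wells; Controls: IL-6-only high control.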
AHR activator: human AHR activation. AHR-responsive luciferase reporter cells, luminescence. P35869. AID 2796. activation, % at 5 µM. hit rate 2.5% among 320,000; in the data active = activation above about 47%;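 note: 0% = vehicle wells and 100% = reference agonist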
GAA30 counter: activates GAA30 frataxin promoter, counter-screen for GAA850 activators | shares compounds with GAA850 FXN act | HEK293 lucGAA30 FXN promoter luciferase, 24 h; DMSO = 0%, 5 µM ipriflavone = 100% | activation, % at 6 µM | hit rate 66% among 1,900 | AID 588350;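 active = mean activation above the mean of solvent-only control wells plus 3 SD, cut at about 22% in these data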;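 note: counterscreen of GAA850 promoter hits where activity marks nonselective or luminescence artifacts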
FXN GAA850 conf: confirmation of GAA850 frataxin (FXN) promoter activators; shares compounds with GAA850 FXN act; HEK293 lucGAA850 FXN promoter luciferase reporter, 24 h; 100% = activation by SAHA; activation, % at 6 µM; hit rate 86% among 1,900; AID 588351;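 active = mean activation above a set limit taken from the primary screen, cut at about 8% in these data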;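 note: 0% = DMSO wells and 100% = 10 µM SAHA wells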
An asterisk follows results filed as active; . = no result shown.

SMILES	GAA850 FXN act	ABCB6 inh 2	STAT3 activator	AHR activator	GAA30 counter	FXN GAA850 conf
CC(C)CC(=O)NC(=S)Nc1cccc(NC(=O)c2ccccc2)c1	0	100	95	5	.	.
COc1ccc(CC(=O)N(C)Cc2ccc(OC(F)F)cc2)cc1S(=O)(=O)N1CCOCC1	3	96	.	.	.	.
O=C(c1cc2ccccc2oc1=O)N1CCOCC1	7.7*	92	.	0	102*	34*
COc1cccc(NC(=O)COC(=O)c2c(F)cccc2F)c1	3	100	97	-1	.	.
Cn1cc(C=O)c2ccccc21	0	102	127	12	.	.
COc1cccc(CN2CCNC(=O)C2CC(=O)N(C)C2CCOCC2)c1OC (stereo not drawn)	0	103	.	3	.	.
O=C(C(Cc1ccccc1)n1cccc1)N1CCCCCC1 (stereo not drawn)	0	104	104	-1	.	.
c1ccc2c(N3CCOCC3)nc(-c3ccncc3)nc2c1	4	97	107	20	.	.
N#Cc1cc(Oc2cccc3cccnc23)c(-n2nnc3ccccc32)cc1C#N	7.7*	118	105	22	-1	15*
CN(CC(=O)Nc1ccc(Cl)c(C(F)(F)F)c1)C(=O)CCCNC(=O)c1ccc(Cl)cc1	15*	99	.	4	65*	26*
C=CCn1c(P(=O)(O)c2ccccc2)nc2ccccc21	1	97	118	7	.	.
Cn1c2ccccc2c(=O)c2cc(NCCCN3CCOCC3)ccc21	17*	95	.	16	143*	58*
O=C(c1cc(COc2ccc(F)cc2Cl)on1)N1CCSCC1	10*	96	.	-5	110*	44*
O=C1c2ccccc2-c2onc3ccc(Oc4ccccc4)c1c23	32*	208	91	15	51*	40*
C=CCn1c(SCC(=O)N(C)C2CCS(=O)(=O)C2)nnc1-c1ccncc1 (stereo not drawn)	2	99	97	0	.	.
COC(=O)c1ccc(N2C(=O)CC(N3CCN(C(=O)c4ccco4)CC3)C2=O)cc1 (stereo not drawn)	11*	94	103	-2	16	8.2*
COc1ccc(Cc2nnc(NC(=O)c3ccc(OC)c(OC)c3)s2)cc1	0	97	.	33	.	.
O=[N+]([O-])c1ccc(Sc2nc3ccccc3o2)c([N+](=O)[O-])c1	16*	96	106	6	-25	46*
Cc1ccc2nc(SCC(=O)NCc3ccco3)c(C#N)cc2c1	8.3*	93	92	5	80*	27*
COc1ccccc1NC(=O)Cc1noc(CSc2nnc(C)s2)n1	-1	96	106	5	.	.
Cn1cccc1/C=C1\CCC/C(=C\c2cccn2C)C1=O	12*	119	93	1	99*	39*
Cc1ccccc1N(C(=O)CCC(=O)Nc1ccccn1)C(C(=O)NC(C)C)c1ccc(F)cc1 (stereo not drawn)	2	90	.	0	.	.
Clc1ccc(-c2cnc3cccnn23)cc1	9.0*	98	.	.	38*	15*
O=C(c1cc2ccccc2o1)c1cccs1	8.3*	94	102	21	117*	40*
CC(=O)Nc1nc(COc2ccccc2)cs1	6	100	105	3	.	.
SMILES	GAA850 FXN act	ABCB6 inh 2	STAT3 activator	AHR activator	GAA30 counter	FXN GAA850 conf
c1cncc(-c2nn3c(Cn4nnc5ccccc54)nnc3s2)c1	16*	95	100	5	2	2
COc1cccc(CN(C)CC(=O)Nc2cccc3ccccc23)c1	1	92	96	16	.	.
CCc1cccc(CC)c1NC(=O)COC(=O)c1ccc2c(c1)S(=O)(=O)c1ccccc1C2=O	14*	93	106	27	26*	6
Cc1c(CC(=O)O)c(=O)oc2c(C)c(OCc3c(F)cccc3Cl)ccc12	0	92	.	.	.	.
O=C(CN1CCN(Cc2ccccc2F)C1=O)NCc1cccnc1	13*	98	98	2	16	5
Cc1ncccc1C(=O)N1CCCC(C(=O)c2ccc3c4c(cccc24)CC3)C1 (stereo not drawn)	5	94	104	15	.	.
COc1ccc(C2=NN(C(=O)COC(=O)c3ccc(S(C)(=O)=O)c([N+](=O)[O-])c3)C(c3ccco3)C2)cc1 (stereo not drawn)	13*	93	.	1	-30	19*
Cc1ccc(N(C(=O)c2nsc(Cl)c2Cl)C(C(=O)NC2CCCC2)c2ccc(O)cc2)cc1C (stereo not drawn)	9.5*	201	103	2	34*	14*
Cc1ccc(OCCOc2cccc(Br)c2)c([N+](=O)[O-])n1	7.6*	98	104	1	81*	40*
Cc1ccc(Nc2nc(CSc3nnc(-c4ccccc4)n3C)cs2)cc1	7.6*	100	106	26	120*	41*
Cc1ccn2cc(-c3ccc(O)c(O)c3)nc2c1	11*	99	.	7	127*	48*
O=C(Nc1ccc(F)cc1F)c1cc(-c2ccc3c(c2)OCO3)on1	-1	91	.	-2	.	.
Cc1nc2c(-c3ccc(F)cc3)cnn2c2c1CCC2	8.2*	94	107	71*	90*	29*
CCc1ccc(C(=O)Cn2ncc(Cl)c(Cl)c2=O)cc1	8.5*	105	99	2	15	15*
O=c1[nH]c(N/N=C/c2ccccc2)nc2ccccc12	6	110	77	20	.	.
CCN(CC)S(=O)(=O)c1ccc(N2CCCC2)c(NC(=O)Cc2cc(OC)c(OC)c(OC)c2)c1	8.4*	100	.	-1	32*	8.4*
Cc1cc(Nc2ncc(Cl)cc2Cl)n(-c2ccccc2C)n1	2	94	111	2	.	.
CC(C)NC(=S)N1CCCN(c2ncccc2[N+](=O)[O-])CC1	0	93	.	0	.	.
O=C(COc1ccc2oc(-c3ccco3)cc(=O)c2c1)N1CCCCC1	1	94	97	1	.	.
C=CCNc1nc(Nc2ccccc2F)nc(OCC)n1	9.4*	95	113	38	80*	36*
CC(NC(=O)c1cc(S(=O)(=O)N2CCCC2)cn1C)c1ccccc1 (stereo not drawn)	-2	100	.	0	.	.
N#Cc1c(N)n(C2CCCCC2)c2nc3ccccc3nc12	8.1*	105	100	3	4	18*
O=c1c2ccccc2nc(-c2ccco2)n1Cc1ccccc1	8.2*	104	129	7	107*	28*
CC(C)(C)NC(=O)C1c2ccccc2OCC(=O)N1CC(F)(F)F (stereo not drawn)	.	97	.	.	.	.
COCCn1c(C)cc(C(=O)COC(=O)c2ccc3ncsc3c2)c1C	7.8*	95	106	-6	93*	32*
